This is an account of results in ChEMBL document CHEMBL5537160, “Design, Synthesis, Pharmacology, and In Silico Studies of (1S,2S,3S)-2-((S)-Amino(carboxy)methyl)-3-(carboxymethyl)cyclopropane-1-carboxylic Acid (LBG30300): A Picomolar Potency Subtype-Selective mGlu2 Receptor Agonist” (J Med Chem, 2024).

The structures appear in SMILES notation. Activity calls are given as the source filed them. The rule behind the calls is not given here. Bounds are passed on as bounds.

A short description of data set [1]: Cmax in C57BL/6 mouse brain at 10 mg/kg, iv measured after 1 hrs by LC-MS/MS analysis. It is filed as ADME, organism-based. Put shortly:
(§1)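 Mice given a single 10 mg/kg IV dose; plasma and brain concentrations sampled at 0.25, 1.0 and 4.0 h, means ± error per timepoint.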

Data set [2] addresses T1, Metabotropic glutamate receptor 2 (Rattus norvegicus, UniProt P31421). In words: Agonist activity at SNAP tagged rat mGlu2 transfected HEK293 cells preincubated with antagonist LY-341495 followed by compound addition by TR-FRET assay. The format is functional, cell-based.
The target of data set [3] is T2, Metabotropic glutamate receptor 3 (Rattus norvegicus, UniProt P31422). In words: Agonist activity at SNAP tagged rat mGlu3 transfected HEK293 cells preincubated with antagonist LY-341495 followed by compound addition by TR-FRET assay. The format is functional, cell-based.
T2 sequence (P31422 whole entry): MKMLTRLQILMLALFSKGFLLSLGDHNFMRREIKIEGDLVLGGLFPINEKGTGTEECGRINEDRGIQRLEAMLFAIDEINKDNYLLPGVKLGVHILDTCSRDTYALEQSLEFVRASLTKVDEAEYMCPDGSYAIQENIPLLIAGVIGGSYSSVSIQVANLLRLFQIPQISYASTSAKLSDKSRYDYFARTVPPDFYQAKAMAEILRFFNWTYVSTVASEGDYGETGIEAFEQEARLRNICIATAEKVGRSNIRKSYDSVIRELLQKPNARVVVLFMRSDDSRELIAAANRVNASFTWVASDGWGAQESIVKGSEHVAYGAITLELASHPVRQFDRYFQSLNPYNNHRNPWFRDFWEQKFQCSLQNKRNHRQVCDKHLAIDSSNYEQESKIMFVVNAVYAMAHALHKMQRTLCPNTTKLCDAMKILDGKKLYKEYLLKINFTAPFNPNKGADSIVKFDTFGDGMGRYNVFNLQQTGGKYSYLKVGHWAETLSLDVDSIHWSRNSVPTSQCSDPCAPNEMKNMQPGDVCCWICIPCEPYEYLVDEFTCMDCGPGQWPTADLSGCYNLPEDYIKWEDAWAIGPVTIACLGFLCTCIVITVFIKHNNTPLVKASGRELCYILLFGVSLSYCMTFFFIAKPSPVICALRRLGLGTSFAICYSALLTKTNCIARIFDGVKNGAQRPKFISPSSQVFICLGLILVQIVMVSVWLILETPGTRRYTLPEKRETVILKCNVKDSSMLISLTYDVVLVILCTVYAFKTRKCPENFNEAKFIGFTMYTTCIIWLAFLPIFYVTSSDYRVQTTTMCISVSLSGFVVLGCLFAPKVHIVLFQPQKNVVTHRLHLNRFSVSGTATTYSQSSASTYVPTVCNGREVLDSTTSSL
The nature of data set [4]: Cmax in C57BL/6 mouse brain at 10 mg/kg, iv measured after 0.25 hrs by LC-MS/MS analysis. It is filed as ADME, organism-based. A digest of the protocol:
as §1

A short description of data set [5]: Cmax in C57BL/6 mouse plasma at 10 mg/kg, iv measured after 0.25 hrs by LC-MS/MS analysis. The format is ADME, organism-based. Put shortly:
as §1

The target of data set [6] is Metabotropic glutamate receptor 6 (Rattus norvegicus) (UniProt P35349). In words: Antagonist activity at rat mGlu6 transfected in HEK293 cells co-transfected with chimeric Gqi9 incubated for 30 mins by IP-one HTRF assay. It is filed as functional, cell-based. Put shortly:
(§2)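 Rat group II/III receptor co-electroporated into HEK293 with chimeric Gqi9 and EAAC1 transporter, serum-free medium ≥2 h pre-assay. At 24 h post-transfection, Krebs wash, then 30 min compound exposure with 50 mM LiCl. IP1 accumulation quantified by HTRF kit, at least duplicate runs, mean of 2–5 experiments.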

The target in data set [7] is Metabotropic glutamate receptor 8 (Rattus norvegicus, UniProt P70579). In words: Agonist activity at rat mGlu8 transfected in HEK293 cells co-transfected with chimeric Gqi9 incubated for 30 mins by IP-one HTRF assay. It is filed as functional, cell-based. A digest of the protocol:
as §2

The target of data set [8] is Metabotropic glutamate receptor 3 (Rattus norvegicus) (UniProt P31422). The experiment in a line: Antagonist activity at rat mGlu3 transfected in HEK293 cells co-transfected with chimeric Gqi9 incubated for 30 mins by IP-one HTRF assay. The format is functional, cell-based.
The target of data set [9] is Metabotropic glutamate receptor 7 (Rattus norvegicus, UniProt P35400). The experiment in a line: Agonist activity at rat mGlu7 transfected in HEK293 cells co-transfected with chimeric Gqi9 incubated for 30 mins by IP-one HTRF assay. It is filed as functional, cell-based. Put shortly: as §2
Sequence of Metabotropic glutamate receptor 7 (P35400 whole entry): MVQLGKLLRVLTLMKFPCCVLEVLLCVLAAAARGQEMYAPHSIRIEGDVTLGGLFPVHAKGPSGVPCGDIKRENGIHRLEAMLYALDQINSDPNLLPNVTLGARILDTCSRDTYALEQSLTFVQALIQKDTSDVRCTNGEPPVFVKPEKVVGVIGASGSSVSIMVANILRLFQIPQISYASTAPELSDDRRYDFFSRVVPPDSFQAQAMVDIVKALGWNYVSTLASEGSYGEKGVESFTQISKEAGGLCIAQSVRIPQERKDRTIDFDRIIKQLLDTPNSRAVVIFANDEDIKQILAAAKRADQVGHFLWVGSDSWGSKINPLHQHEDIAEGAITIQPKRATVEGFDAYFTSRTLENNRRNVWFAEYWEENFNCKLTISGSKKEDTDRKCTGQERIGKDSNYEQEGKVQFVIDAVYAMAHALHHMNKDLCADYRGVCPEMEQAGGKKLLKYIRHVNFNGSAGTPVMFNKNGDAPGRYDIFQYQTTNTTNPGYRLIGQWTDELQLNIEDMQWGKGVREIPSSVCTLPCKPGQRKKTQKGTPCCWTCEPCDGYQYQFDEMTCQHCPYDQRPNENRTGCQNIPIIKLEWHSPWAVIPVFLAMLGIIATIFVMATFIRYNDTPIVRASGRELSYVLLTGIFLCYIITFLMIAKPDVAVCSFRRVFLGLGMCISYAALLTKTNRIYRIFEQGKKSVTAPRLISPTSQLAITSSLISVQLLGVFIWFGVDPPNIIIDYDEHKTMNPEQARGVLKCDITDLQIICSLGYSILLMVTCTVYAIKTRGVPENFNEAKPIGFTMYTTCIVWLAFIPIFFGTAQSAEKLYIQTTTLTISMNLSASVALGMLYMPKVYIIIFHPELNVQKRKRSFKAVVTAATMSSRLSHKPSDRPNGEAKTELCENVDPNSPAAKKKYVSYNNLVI
Data set [10] can be described thus: Cmax in C57BL/6 mouse plasma at 10 mg/kg, iv measured after 1 hr by LC-MS/MS analysis. It is filed as ADME, organism-based. A digest of the protocol:
as §1

Data set [11] has as its target Metabotropic glutamate receptor 1 (Rattus norvegicus) (UniProt P23385). The experiment in a line: Antagonist activity at rat mGlu1 transfected in HEK293 cells by IP-one HTRF assay. It is filed as functional, cell-based. Put shortly: (§3)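 HEK293 cells transiently electroporated with rat receptor plasmid plus EAAC1 Glu transporter, plated 150 000 cells/well on polyornithine, serum-free Glutamax DMEM ≥2 h before assay. At 24 h, washed in Krebs buffer and stimulated 30 min with compound in 50 mM LiCl. IP1 read by HTRF, at least duplicates, EC50 from 2–5 experiments.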

The target of data set [12] is Metabotropic glutamate receptor 2 (Rattus norvegicus) (UniProt P31421). In words: Antagonist activity at rat mGlu2 transfected in HEK293 cells co-transfected with chimeric Gqi9 incubated for 30 mins by IP-one HTRF assay. The format is functional, cell-based.
Data set [13] can be described thus: Unbound brain to plasma concentration ratio in C57BL/6 mouse at 10 mg/kg, iv […] by LC-MS/MS analysis. The format is ADME, organism-based. Particulars: read-out: K(p,uu,brain).
The species named for data set [14] is Rattus norvegicus. In words: Selectivity ratio of EC50 for rat mGlu3 to EC50 for rat Glu2.
Data set [15] is described as follows: Cmax in C57BL/6 mouse plasma at 10 mg/kg, iv measured after 4 hrs by LC-MS/MS analysis. It is filed as ADME, organism-based. Put shortly:
as §1

For data set [16], the target named is Metabotropic glutamate receptor 5 (Rattus norvegicus, UniProt P31424). The experiment in a line: Agonist activity at rat mGlu5 transfected in HEK293 cells by IP-one HTRF assay. Particulars: read-out: EC50. It is filed as functional, cell-based. A digest of the protocol: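 HEK293 cells transiently electroporated with rat receptor plasmid plus the high-affinity Glu transporter EAAC1. Cells were grown in DMEM with 10% FBS and seeded on polyornithine-coated wells at 150 000 cells/well. Medium was switched to serum-free Glutamax DMEM ≥2 h before assay. At 24 h cells were washed in Krebs buffer and stimulated 30 min with agonist plus 50 mM LiCl. IP1 read by IP-One HTRF; ≥ duplicates.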

For data set [17], the species on record is Rattus norvegicus. The experiment in a line: Selectivity ratio of EC50 for SNAP tagged rat mGlu3 to EC50 for SNAP tagged rat mGlu2. A digest of the protocol: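 Ratio of EC50 at SNAP-tagged rat mGlu3 to mGlu2, both measured by TR-FRET conformational assay in HEK293 after LY341495 preincubation and washing; Lumi4-Tb/Green labeling, 337 nm excitation, 620/520 nm emission.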

In data set [18] the target is Metabotropic glutamate receptor 6 (Rattus norvegicus, UniProt P35349). In words: Agonist activity at rat mGlu6 transfected in HEK293 cells co-transfected with chimeric Gqi9 incubated for 30 mins by IP-one HTRF assay. It is filed as functional, cell-based. A digest of the protocol:
as §2

Data set [19] has as its target T2, Metabotropic glutamate receptor 3. The experiment in a line: Agonist activity at rat mGlu3 transfected in HEK293 cells co-transfected with chimeric Gqi9 incubated for 30 mins by IP-one HTRF assay. It is filed as functional, cell-based.
Data set [20] has as its target Metabotropic glutamate receptor 7 (Rattus norvegicus) (UniProt P35400). In words: Antagonist activity at rat mGlu7 transfected in HEK293 cells co-transfected with chimeric Gqi9 incubated for 30 mins by IP-one HTRF assay. It is filed as functional, cell-based. A digest of the protocol:
as §2

Data set [21] has as its target Metabotropic glutamate receptor 4 (Rattus norvegicus, UniProt P31423). The experiment in a line: Agonist activity at rat mGlu4 transfected in HEK293 cells co-transfected with chimeric Gqi9 incubated for 30 mins by IP-one HTRF assay. It is filed as functional, cell-based. A digest of the protocol:
as §2

Data set [22] deals with T1, Metabotropic glutamate receptor 2. The experiment in a line: Agonist activity at rat mGlu2 transfected in HEK293 cells co-transfected with chimeric Gqi9 incubated for 30 mins by IP-one HTRF assay. The format is functional, cell-based. Put shortly: as §2
The target of data set [23] is Metabotropic glutamate receptor 1 (Rattus norvegicus, UniProt P23385). The experiment in a line: Agonist activity at rat mGlu1 transfected in HEK293 cells by IP-one HTRF assay. The format is functional, cell-based. Put shortly: as §3
Data set [24] deals with T1, Metabotropic glutamate receptor 2. In words: Agonist activity at SNAP tagged rat mGlu2 transfected HEK293 cells by TR-FRET assay. The format is functional, cell-based.
The nature of data set [25]: Half life in C57BL/6 mouse plasma at 10 mg/kg, iv by LC-MS/MS analysis. It is filed as ADME, organism-based. A digest of the protocol: as §1
Data set [26] addresses Metabotropic glutamate receptor 5 (Rattus norvegicus) (UniProt P31424). The experiment in a line: Antagonist activity at rat mGlu5 transfected in HEK293 cells by IP-one HTRF assay. The format is functional, cell-based. A digest of the protocol:
as §3

A short description of data set [27]: Cmax in C57BL/6 mouse brain at 10 mg/kg, iv measured after 4 hrs by LC-MS/MS analysis. It is filed as ADME, organism-based. Put shortly: as §1
The target in data set [28] is Metabotropic glutamate receptor 4 (Rattus norvegicus) (UniProt P31423). In words: Antagonist activity at rat mGlu4 transfected in HEK293 cells co-transfected with chimeric Gqi9 incubated for 30 mins by IP-one HTRF assay. The format is functional, cell-based. Put shortly:
as §2

Data set [29] addresses Metabotropic glutamate receptor 8 (Rattus norvegicus) (UniProt P70579). In words: Antagonist activity at rat mGlu8 transfected in HEK293 cells co-transfected with chimeric Gqi9 incubated for 30 mins by IP-one HTRF assay. The format is functional, cell-based. A digest of the protocol:
as §2

Data set [30] addresses T2, Metabotropic glutamate receptor 3. In words: Agonist activity at rat mGlu3. The format is functional.
The target in data set [31] is T1, Metabotropic glutamate receptor 2. In words: Agonist activity at rat mGlu2. The format is functional.
The target of data set [32] is Metabotropic glutamate receptor 7 (Rattus norvegicus) (UniProt P35400). In words: Agonist activity at rat mGlu7 transfected in HEK293 cells co-transfected with chimeric Gqi9 at 3000 uM incubated for 30 mins by IP-one HTRF assay relative to control. It is filed as functional, cell-based. Particulars: filed as agonist. A digest of the protocol:
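Rat receptor was co-electroporated into HEK293 cells with chimeric Gqi9, for phospholipase C coupling, and with the EAAC1 Glu transporter. Cells were seeded on polyornithine at 150 000 cells/well and moved to serum-free Glutamax DMEM ≥2 h before assay. At 24 h cells were washed in Krebs buffer and given compound at 3000 μM with 50 mM LiCl for 30 min. IP1 measured by HTRF kit; response expressed as % of control; ≥ duplicates.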

Sequence of Metabotropic glutamate receptor 8 (P70579 whole entry): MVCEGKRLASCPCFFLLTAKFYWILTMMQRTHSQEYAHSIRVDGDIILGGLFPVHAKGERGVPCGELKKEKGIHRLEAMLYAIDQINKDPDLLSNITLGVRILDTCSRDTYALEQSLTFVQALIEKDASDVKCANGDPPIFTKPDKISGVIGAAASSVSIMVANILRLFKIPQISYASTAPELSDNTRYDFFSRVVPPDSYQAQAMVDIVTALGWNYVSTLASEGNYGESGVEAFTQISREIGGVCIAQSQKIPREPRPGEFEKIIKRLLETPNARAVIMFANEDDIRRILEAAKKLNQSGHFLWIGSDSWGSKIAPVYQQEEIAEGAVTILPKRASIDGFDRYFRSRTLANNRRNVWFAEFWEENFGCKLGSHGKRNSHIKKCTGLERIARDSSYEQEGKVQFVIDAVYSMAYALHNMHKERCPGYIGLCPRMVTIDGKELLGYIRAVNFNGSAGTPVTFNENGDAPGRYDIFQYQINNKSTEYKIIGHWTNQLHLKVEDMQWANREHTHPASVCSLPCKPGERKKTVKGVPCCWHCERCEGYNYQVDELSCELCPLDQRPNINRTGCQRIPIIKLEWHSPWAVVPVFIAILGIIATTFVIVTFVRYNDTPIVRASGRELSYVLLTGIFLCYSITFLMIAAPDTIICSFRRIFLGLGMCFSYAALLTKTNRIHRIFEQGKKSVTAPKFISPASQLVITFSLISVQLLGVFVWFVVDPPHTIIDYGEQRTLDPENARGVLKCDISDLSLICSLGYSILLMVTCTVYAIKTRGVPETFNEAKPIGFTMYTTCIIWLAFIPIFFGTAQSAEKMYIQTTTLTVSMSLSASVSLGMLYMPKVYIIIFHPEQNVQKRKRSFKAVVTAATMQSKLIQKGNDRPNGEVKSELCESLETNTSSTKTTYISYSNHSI
Sequence of Metabotropic glutamate receptor 6 (P35349 whole entry): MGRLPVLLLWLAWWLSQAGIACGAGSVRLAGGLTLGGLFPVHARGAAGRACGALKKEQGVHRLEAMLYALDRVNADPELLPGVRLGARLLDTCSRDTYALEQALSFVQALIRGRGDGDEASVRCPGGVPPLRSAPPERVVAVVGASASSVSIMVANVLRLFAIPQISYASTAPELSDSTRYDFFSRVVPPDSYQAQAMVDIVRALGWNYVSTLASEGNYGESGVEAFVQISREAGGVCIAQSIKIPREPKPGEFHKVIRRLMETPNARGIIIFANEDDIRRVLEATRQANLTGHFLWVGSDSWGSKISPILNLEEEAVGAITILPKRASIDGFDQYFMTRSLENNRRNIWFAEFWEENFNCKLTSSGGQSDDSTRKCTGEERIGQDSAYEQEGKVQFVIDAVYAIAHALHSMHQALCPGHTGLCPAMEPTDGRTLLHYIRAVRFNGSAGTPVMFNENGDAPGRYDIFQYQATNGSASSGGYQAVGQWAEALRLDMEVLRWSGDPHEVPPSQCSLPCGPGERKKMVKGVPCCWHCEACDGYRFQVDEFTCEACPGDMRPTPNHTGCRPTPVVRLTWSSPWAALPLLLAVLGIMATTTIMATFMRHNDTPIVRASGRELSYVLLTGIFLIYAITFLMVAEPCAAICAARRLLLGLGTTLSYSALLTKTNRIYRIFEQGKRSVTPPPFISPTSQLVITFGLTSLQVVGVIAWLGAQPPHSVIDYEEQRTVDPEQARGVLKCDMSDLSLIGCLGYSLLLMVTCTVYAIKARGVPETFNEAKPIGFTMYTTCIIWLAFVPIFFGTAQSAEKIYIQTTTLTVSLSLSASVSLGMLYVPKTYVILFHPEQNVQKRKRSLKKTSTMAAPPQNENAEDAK
Sequence of Metabotropic glutamate receptor 4 (P31423 whole entry): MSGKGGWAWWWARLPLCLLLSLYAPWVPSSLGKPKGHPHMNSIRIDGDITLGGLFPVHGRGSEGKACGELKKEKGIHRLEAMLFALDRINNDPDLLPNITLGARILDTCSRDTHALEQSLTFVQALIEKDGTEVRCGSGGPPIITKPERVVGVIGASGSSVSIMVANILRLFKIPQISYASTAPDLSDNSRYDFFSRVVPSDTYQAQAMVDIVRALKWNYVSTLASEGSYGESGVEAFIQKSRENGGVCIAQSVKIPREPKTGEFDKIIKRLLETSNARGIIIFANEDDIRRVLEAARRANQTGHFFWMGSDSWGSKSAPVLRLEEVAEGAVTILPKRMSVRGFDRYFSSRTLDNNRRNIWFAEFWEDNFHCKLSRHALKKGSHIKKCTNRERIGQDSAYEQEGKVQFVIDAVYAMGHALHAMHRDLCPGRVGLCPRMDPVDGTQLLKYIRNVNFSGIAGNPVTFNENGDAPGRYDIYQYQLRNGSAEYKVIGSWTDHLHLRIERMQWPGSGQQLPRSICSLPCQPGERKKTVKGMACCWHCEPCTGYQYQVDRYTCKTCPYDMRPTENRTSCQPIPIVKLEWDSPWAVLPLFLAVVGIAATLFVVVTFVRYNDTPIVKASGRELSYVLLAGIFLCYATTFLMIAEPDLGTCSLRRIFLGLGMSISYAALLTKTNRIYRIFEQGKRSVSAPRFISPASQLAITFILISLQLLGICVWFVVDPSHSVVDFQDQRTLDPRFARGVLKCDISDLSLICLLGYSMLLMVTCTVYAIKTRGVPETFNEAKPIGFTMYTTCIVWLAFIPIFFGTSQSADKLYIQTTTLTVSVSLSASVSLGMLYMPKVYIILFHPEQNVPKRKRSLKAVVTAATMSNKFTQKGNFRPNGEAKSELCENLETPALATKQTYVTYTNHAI
Sequence of Metabotropic glutamate receptor 7 (Rattus norvegicus) (P35400 whole entry): as the sequence (P35400 whole entry) above
Sequence of Metabotropic glutamate receptor 8 (Rattus norvegicus) (P70579 whole entry): as the sequence (P70579 whole entry) above
Sequence of Metabotropic glutamate receptor 6 (Rattus norvegicus) (P35349 whole entry): as the sequence (P35349 whole entry) above
Sequence of Metabotropic glutamate receptor 4 (Rattus norvegicus) (P31423 whole entry): as the sequence (P31423 whole entry) above

Consider `Cl.N[C@H](C(=O)O)[C@H]1[C@H](CC(=O)O)[C@@H]1C(=O)O`, for which the Cmax in data set [1] is 75 ng/g; in data set [4], 86 ng/g; in [5], 5360 ng/mL; in [10], 583 ng/mL; in data set [15], 50 ng/mL; in data set [27], 68 ng/g. For the same compound, the EC50 in [2] was 22 nM; in data set [3], 11500 nM; in [7] (read-out: EC50), 97 nM; in [7] (read-out: pEC50 (converted)), 35.5 nM; in [9], over 30000 nM; in [16], over 30000 nM. For the same compound, the EC50 in data set [18] (read-out: EC50) was 280 nM; in [18] (read-out: pEC50 (converted)), 245 nM; in [19], 373 nM; in data set [21] (read-out: EC50), 110 nM; in data set [21] (read-out: pEC50 (converted)) it was 35.5 nM; in [22] (read-out: EC50) it was 1 nM. Also, the EC50 in data set [22] (read-out: pEC50 (converted)) is 0.575 nM; in [23], over 30000 nM; in [24] (read-out: EC50), 13 nM; in data set [24] (read-out: pEC50 (converted)) it was 22.4 nM. Besides, the result in [6], in data set [8], in data set [11], in [12], in data set [20] and in data set [26] was inactive. For the same compound, the result in data set [28] and in data set [29] was inactive. In [13], the Kp uu was 0.02. For the same compound, the Ratio EC50 turned out to be 620 in the data set listed under Rattus norvegicus [14] and 513 in the data set filed under Rattus norvegicus [17]. The half-life in data set [25] is 30 min.

Consider `COc1cccc(C(=O)N[C@H]2C[C@@](N)(C(=O)O)[C@@H]3[C@@H](C(=O)O)[C@@H]32)c1`, for which the EC50 in [3] came out at 32 nM; in [24] (read-out: EC50) it was 2820 nM.

Turning to `N[C@H](C(=O)O)[C@H]1[C@@H](CO)[C@@H]1C(=O)O`, the EC50 in data set [30] stood at 7 nM; in [31], 4 nM.

Consider `N[C@@H](CCP(=O)(O)O)C(=O)O`, for which, in data set [32], the Activity is 100%. In addition, the outcome in data set [6], in data set [8], in data set [11], in data set [12], in [20] and in data set [26] was inactive. In addition, the outcome in data set [28] and in data set [29] was inactive. Besides, the EC50 is 290 nM in [7] (read-out: EC50), 174 nM in data set [7] (read-out: pEC50 (converted)), 2290 nM in data set [18] (read-out: pEC50 (converted)) and 180 nM in data set [21] (read-out: EC50).
